Measured values collected from several papers.
Compare with care: the assays were run in different laboratories.
Observed: binding
MET: Hepatocyte growth factor receptor (MET, Homo sapiens, UniProt P08581)
Tumor necrosis factor receptor superfamily member 9: Tumor necrosis factor receptor superfamily member 9 (Homo sapiens, UniProt Q07011)

CC(c1ccccc1)n1cc(-c2c(F)ccc3cn[nH]c23)c(=O)[nH]c1=O (stereo not shown)
Kd (MET): 398 nM

CCCC[C@@H]1NC(=O)[C@H](Cc2ccc(O)cc2)NC(=O)[C@@H]2CCCN2C(=O)[C@H](CC(=O)O)NC(=O)[C@H](C)NC(=O)[C@H](Cc2ccccc2)NC(=O)[C@@H]2CSCCC(=O)N3CN(CN(C3)C(=O)CCSC[C@@H](C(=O)N[C@@H](C)C(N)=O)NC1=O)C(=O)CCSC[C@H](NC(C)=O)C(=O)N[C@@H](CC(C)(C)C)C(=O)N1CCC[C@H]1C(=O)N[C@@H](CCC(=O)O)C(=O)N[C@H](CCCCNC(=O)CCc1cn(CCOCCOCCOCCOCCOCCC(=O)N[C@H]3CSCCC(=O)N4CN5CN(C4)C(=O)CCSC[C@H](NC(=O)CNC(=O)[C@H](Cc4ccccc4)NC(=O)[C@@H]4CCCN4C3=O)C(=O)N[C@@H](CCSC)C(=O)N[C@@H](CCCCNC(=N)N)C(=O)N[C@@H](CC(=O)O)C(=O)N[C@@H](Cc3c[nH]c4ccccc34)C(=O)N[C@@H](CO)C(=O)N[C@@H]([C@@H](C)O)C(=O)N3CCC[C@H]3C(=O)N3C[C@H](O)C[C@H]3C(=O)N[C@@H](Cc3c[nH]c4ccccc34)C(=O)N[C@H](C(N)=O)CSCCC5=O)nn1)C(=O)N1CCC[C@H]1C(=O)N[C@@H](Cc1ccc(O)cc1)C(=O)N2
Kd (Tumor necrosis factor receptor superfamily member 9; SPR): 3.7 nM

CC(c1ccccc1)n1cc(-c2cc(F)cc3c(C#N)n[nH]c23)c(=O)[nH]c1=O (stereo not shown)
Kd (MET): 79.4 nM

CC(C)C[C@H](NC(=O)[C@@H]1CCCN1C(=O)[C@H](Cc1ccccc1)NC(=O)[C@H](CCC(=O)O)NC(=O)[C@@H](N)CC(N)=O)C(=O)N[C@@H](CS)C(=O)N[C@@H](CO)C(=O)N[C@@H](CC(C)C)C(=O)N1CCC[C@H]1C(=O)N[C@@H](CCC(=O)O)C(=O)NCC(=O)O
Kd (Ubiquitin carboxyl-terminal hydrolase 7 (USP7, Homo sapiens, UniProt Q93009); ITC; pH 8): 118000 nM

CCCCC/C=C\C/C=C\C/C=C\C/C=C\CCCC(=O)O
Kd (Nuclear receptor subfamily 4 group A member 2 (Homo sapiens, UniProt P43354); fluorescence): 58000 nM

CCCN1CCc2cc(OC)cc3c2[C@H]1Cc1ccc(O)c(O)c1-3
Kd (D(2) dopamine receptor (Drd2, Rattus norvegicus, UniProt P61169); radioligand; cell membranes): 2.21 nM

CCCC[C@@H]1NC(=O)[C@H](Cc2ccc(O)cc2)NC(=O)[C@@H]2CCCN2C(=O)[C@H](CC(=O)O)NC(=O)[C@H](C)NC(=O)[C@H](Cc2ccccc2)NC(=O)[C@@H]2CSCCC(=O)N3CN(CN(C3)C(=O)CCSCCC(=O)N[C@@H](CC(C)(C)C)C(=O)N3CCC[C@H]3C(=O)N[C@@H](CCC(=O)O)C(=O)N[C@H](CCCCNC(=O)CCc3cn(CCOCCOCCOCCOCCOCCC(=O)N[C@H]4CSCCC(=O)N5CN6CN(C5)C(=O)CCSC[C@H](NC(=O)[C@@H](CC(=O)O)NC(=O)[C@H](Cc5cccc7ccccc57)NC(=O)[C@@H]5CCCN5C4=O)C(=O)N[C@@H](CCSC)C(=O)N[C@@H](CCCCNC(=N)N)C(=O)N[C@@H](CC(=O)O)C(=O)N[C@@H](Cc4c[nH]c5ccccc45)C(=O)N[C@@H](CO)C(=O)N[C@@H]([C@@H](C)O)C(=O)N4CCC[C@H]4C(=O)N4C[C@H](O)C[C@H]4C(=O)N[C@@H](Cc4c[nH]c5ccccc45)C(=O)N[C@H](C(N)=O)CSCCC6=O)nn3)C(=O)N3CCC[C@H]3C(=O)N[C@@H](Cc3ccc(O)cc3)C(=O)N2)C(=O)CCSCCNC1=O
Kd (Tumor necrosis factor receptor superfamily member 9; SPR): 49 nM

CCCCC1(CCCCCCCCCCCCC(=O)O)OCC(C)(C)N1[O] (stereo not shown)
Kd (kcsA (Streptomyces lividans, UniProt P0A334)): 100 to 1000 nM

CC(c1ccccc1Cl)n1cc(-c2cc(F)cc(F)c2)c(=O)[nH]c1=O (stereo not shown)
Kd (MET): 39800 nM

CCCC[C@@H]1NC(=O)[C@H](Cc2ccc(O)cc2)NC(=O)[C@@H]2CCCN2C(=O)[C@H](CC(=O)O)NC(=O)[C@H](C)NC(=O)[C@H](Cc2ccccc2)NC(=O)[C@@H]2CSCCC(=O)N3CN(CN(C3)C(=O)CCSC[C@H](NC(C)=O)C(=O)N[C@@H](CC(C)(C)C)C(=O)N3CCC[C@H]3C(=O)N[C@@H](CCC(=O)O)C(=O)N[C@H](CCCCNC(=O)CCc3cn(CCOCCOCCOCCOCCOCCC(=O)N[C@H]4CSCCC(=O)N5CN6CN(C5)C(=O)CCSC[C@H](NC(=O)[C@@H](CC(=O)O)NC(=O)[C@H](Cc5cccc7ccccc57)NC(=O)[C@@H]5CCCN5C4=O)C(=O)N[C@@H](CCSC)C(=O)N[C@@H](CCCCNC(=N)N)C(=O)N[C@@H](CC(=O)O)C(=O)N[C@@H](Cc4c[nH]c5ccccc45)C(=O)N[C@@H](CO)C(=O)N[C@@H]([C@@H](C)O)C(=O)N4CCC[C@H]4C(=O)N4C[C@H](O)C[C@H]4C(=O)N[C@@H](Cc4c[nH]c5ccccc45)C(=O)N[C@H](C(N)=O)CSCCC6=O)nn3)C(=O)N3CCC[C@H]3C(=O)N[C@@H](Cc3ccc(O)cc3)C(=O)N2)C(=O)CCSCCNC1=O
Kd (Tumor necrosis factor receptor superfamily member 9; SPR): 30 nM
